In ChEMBL document CHEMBL5038630 (J Med Chem, 2022):
Activity calls are given as the source filed them. No cut-off for these calls is given here.

How the values were obtained:
[1] = target: Ionotropic glutamate receptor NMDA 1/2D (Rattus norvegicus, UniProt P35439+Q62645); test: Agonist activity at rat GluN1/GluN2D NMDA receptor expressed in Xenopus oocytes measured after 4 days in presence of L-glutamte by two-electrode voltage-clamp recording assay; assay type: cell-based, Oocyte
Procedure, shortened: (§1)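 Xenopus oocytes were injected with rat GluN1 and GluN2C or GluN2D cRNA (1:2) and recorded by TEVC 2–4 days later at −40 mV, room temperature, pH 7.4 HEPES/NaCl/BaCl2 saline. Concentration-response with 300 μM L-Glu present. NR means <5% response at the concentration given. DMSO ≤0.5%. 3–14 oocytes.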

[2] = target: Glutamate NMDA receptor; Grin1/Grin2a (Rattus norvegicus, UniProt P35439+Q00959); test: Agonist activity at rat GluN1/GluN2A NMDA receptor expressed in Xenopus oocytes measured after 4 days in presence of L-glutamte by two-electrode voltage-clamp recording assay; assay type: cell-based, Oocyte
Chain of Glutamate NMDA receptor; Grin1/Grin2a (Q00959 whole entry, other chains not shown): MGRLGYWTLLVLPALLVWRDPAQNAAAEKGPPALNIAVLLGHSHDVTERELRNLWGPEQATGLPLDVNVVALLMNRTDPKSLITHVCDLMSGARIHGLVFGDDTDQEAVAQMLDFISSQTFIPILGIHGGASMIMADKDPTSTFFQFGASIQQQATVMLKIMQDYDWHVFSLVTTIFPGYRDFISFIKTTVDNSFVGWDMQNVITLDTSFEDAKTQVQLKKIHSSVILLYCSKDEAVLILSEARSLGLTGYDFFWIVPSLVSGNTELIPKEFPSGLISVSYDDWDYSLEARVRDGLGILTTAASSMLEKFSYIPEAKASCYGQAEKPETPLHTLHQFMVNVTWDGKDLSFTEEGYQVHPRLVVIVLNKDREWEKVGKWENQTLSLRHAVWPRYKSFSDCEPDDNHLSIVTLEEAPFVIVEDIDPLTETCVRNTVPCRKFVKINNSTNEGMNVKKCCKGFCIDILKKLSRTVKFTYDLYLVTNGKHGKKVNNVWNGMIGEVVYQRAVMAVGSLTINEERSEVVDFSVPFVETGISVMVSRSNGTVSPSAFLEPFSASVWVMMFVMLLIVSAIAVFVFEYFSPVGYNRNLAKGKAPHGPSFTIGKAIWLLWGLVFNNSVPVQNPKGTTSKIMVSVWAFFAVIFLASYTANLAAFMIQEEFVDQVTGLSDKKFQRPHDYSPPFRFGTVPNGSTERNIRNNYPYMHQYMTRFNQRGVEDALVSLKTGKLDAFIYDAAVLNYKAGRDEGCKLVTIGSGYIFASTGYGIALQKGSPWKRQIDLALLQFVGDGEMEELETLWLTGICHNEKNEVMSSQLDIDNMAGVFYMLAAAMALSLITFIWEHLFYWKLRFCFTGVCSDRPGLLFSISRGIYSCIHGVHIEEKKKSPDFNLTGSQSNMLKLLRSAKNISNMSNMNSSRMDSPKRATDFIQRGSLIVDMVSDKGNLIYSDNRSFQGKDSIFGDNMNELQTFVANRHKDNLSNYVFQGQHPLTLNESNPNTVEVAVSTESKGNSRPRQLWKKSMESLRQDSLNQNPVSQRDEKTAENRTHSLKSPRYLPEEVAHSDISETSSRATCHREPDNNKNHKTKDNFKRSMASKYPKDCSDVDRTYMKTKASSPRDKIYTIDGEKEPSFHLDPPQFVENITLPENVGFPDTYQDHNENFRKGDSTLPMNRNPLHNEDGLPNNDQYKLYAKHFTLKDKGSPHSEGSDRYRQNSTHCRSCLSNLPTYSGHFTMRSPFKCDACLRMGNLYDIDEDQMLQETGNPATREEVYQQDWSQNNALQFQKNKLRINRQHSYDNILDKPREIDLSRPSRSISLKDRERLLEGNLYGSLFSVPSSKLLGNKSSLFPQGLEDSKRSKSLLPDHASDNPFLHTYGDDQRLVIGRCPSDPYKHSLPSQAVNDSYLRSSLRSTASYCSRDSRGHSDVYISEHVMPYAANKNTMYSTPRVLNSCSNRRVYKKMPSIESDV
Procedure, shortened: (§2)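 Rat GluN1 plus GluN2A or GluN2B cRNA (1:2) in Xenopus oocytes. TEVC at −40 mV, room temperature, 2–4 days post-injection. Bath: 90 mM NaCl, 1 mM KCl, 10 mM HEPES, 0.5 mM BaCl2, 0.01 mM EDTA, pH 7.4. Oocytes were BAPTA-injected before recording. Agonist applied with 300 μM L-Glu throughout. NR means <5% response at the stated concentration. 3–14 oocytes.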

[3] = Agonist activity at wild type GluN1/GluN2A NMDA receptor (unknown origin) expressed in Xenopus oocytes measured after 4 days in presence of L-glutamate by two-electrode voltage-clamp recording assay; conditions: Homo sapiens, Oocyte, 96 h
[4] = target: Glutamate NMDA receptor; Grin1/Grin2c (Rattus norvegicus, UniProt P35439+Q00961); test: Agonist activity at rat GluN1/GluN2C NMDA receptor expressed in Xenopus oocytes measured after 4 days in presence of L-glutamte by two-electrode voltage-clamp recording assay; assay type: cell-based, Oocyte; procedure, shortened: as §1
Chain of Glutamate NMDA receptor; Grin1/Grin2c (Q00961 whole entry, other chains not shown): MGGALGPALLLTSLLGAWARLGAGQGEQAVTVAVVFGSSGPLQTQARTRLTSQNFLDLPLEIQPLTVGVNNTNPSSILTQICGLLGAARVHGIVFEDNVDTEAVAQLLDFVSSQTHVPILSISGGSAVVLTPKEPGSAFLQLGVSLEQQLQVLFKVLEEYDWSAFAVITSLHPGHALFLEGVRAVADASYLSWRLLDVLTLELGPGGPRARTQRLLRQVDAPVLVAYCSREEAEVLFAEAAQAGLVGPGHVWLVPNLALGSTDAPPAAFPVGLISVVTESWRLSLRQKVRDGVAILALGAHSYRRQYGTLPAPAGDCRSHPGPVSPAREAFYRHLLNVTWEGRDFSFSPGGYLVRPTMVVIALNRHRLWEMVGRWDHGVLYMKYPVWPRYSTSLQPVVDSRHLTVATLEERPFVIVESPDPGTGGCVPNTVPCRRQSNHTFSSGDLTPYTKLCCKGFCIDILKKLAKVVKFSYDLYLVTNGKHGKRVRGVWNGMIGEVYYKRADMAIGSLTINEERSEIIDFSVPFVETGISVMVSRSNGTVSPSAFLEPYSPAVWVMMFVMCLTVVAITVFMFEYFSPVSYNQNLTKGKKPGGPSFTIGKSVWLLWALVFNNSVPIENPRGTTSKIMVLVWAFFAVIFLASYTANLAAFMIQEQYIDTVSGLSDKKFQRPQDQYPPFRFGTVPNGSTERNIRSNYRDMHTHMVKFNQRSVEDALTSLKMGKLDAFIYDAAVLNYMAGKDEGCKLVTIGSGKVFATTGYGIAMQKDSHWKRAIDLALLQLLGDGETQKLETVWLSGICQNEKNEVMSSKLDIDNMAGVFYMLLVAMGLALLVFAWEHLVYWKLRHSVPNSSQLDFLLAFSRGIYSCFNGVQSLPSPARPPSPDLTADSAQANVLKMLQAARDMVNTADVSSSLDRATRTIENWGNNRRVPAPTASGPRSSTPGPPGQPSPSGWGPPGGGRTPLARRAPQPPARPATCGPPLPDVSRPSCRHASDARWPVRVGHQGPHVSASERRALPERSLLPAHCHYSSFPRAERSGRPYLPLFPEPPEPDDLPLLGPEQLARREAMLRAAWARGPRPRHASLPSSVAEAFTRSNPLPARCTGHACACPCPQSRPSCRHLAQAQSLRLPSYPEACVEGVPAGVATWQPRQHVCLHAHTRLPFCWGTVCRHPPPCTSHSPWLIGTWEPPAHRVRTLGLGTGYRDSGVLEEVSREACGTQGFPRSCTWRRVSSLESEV

Oocyte [5] = test: Agonist activity at mutant GluN1 F484A/T518 mutant//GluN3B NMDA receptor (unknown origin) expressed in Xenopus oocytes measured after 4 days in presence of glycine by two-electrode voltage-clamp recording assay; assay type: cell-based; conditions: Homo sapiens, time 4.0 day
[6] = system: GluN1/GluN2A (Rattus norvegicus); test: Agonist activity at wild type GluN1/GluN2A NMDA receptor (rat) expressed in Xenopus oocytes assessed as relative maximal efficacy measured at 10 uM after 4 days in presence of glycine by two-electrode voltage-clamp recording assay relative to glycine; conditions: filed as agonist, time 4.0 day
[7] = Binding affinity at recombinant GluN1a/GluN2B NMDA receptor (unknown origin) expressed in Xenopus oocytes measured after 4 days in presence of L-glutamte by two-electrode voltage-clamp recording assay; assay type: cell-based, Homo sapiens; conditions: oocyte
[8] = Agonist activity at GluN1/GluN2A V783F mutant NMDA receptor (unknown origin) expressed in Xenopus oocytes measured after 4 days in presence of glycine by two-electrode voltage-clamp recording assay; assay type: cell-based; conditions: Homo sapiens, Oocyte, 96 h
Procedure, shortened: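 Rat GluN1 and GluN2A cRNA (1:2) injected into Xenopus oocytes, which received 50 nL of 50 mM BAPTA 10–30 min before recording. TEVC done 2–4 days after injection at room temperature, −40 mV, in 90 mM NaCl, 1 mM KCl, 10 mM HEPES, 0.5 mM BaCl2, 0.01 mM EDTA, pH 7.4. Agonist applied with 300 μM L-Glu continuously present, DMSO <0.5%.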

Oocyte [9] = test: Agonist activity at recombinant GluN1a/GluN2B NMDA receptor (unknown origin) expressed in Xenopus oocytes assessed as inhibition of glycine-induced activation of current measured at 10 uM after 4 days in presence of L-glutamte by two-electrode voltage-clamp recording assay; assay type: cell-based; conditions: Homo sapiens, filed as agonist, time 4.0 day
Procedure, shortened: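 Oocytes expressing GluN1/2B were BAPTA-injected and held under two-electrode voltage clamp in continuous 300 μM L-Glu. […] Values are mean ± SEM from 12 oocytes.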

Oocyte [10] = test: Agonist activity at wild type GluN1/GluN2A-V783L mutant NMDA receptor (unknown origin) expressed in Xenopus oocytes assessed as relative maximal efficacy measured at 10 uM after 4 days in presence of glycine by two-electrode voltage-clamp recording assay relative to glycine; assay type: cell-based; conditions: Homo sapiens, time 4.0 day
Procedure, shortened: (§3)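 Oocytes expressing GluN1 with wild-type GluN2A or with the GluN2A-V783L or V783F mutant were BAPTA-injected and recorded by TEVC in continuous 300 μM L-Glu. […] Values are mean ± SEM from 3–8 oocytes, compared with wild type by two-way ANOVA with Tukey's test.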

Oocyte [11] = test: Agonist activity at mutant GluN1 F484A/T518 mutant//GluN3A NMDA receptor (unknown origin) expressed in Xenopus oocytes measured after 4 days in presence of glycine by two-electrode voltage-clamp recording assay; assay type: cell-based; conditions: Homo sapiens, time 4.0 day
[12] = target: Glutamate NMDA receptor; Grin1/Grin2b (Rattus norvegicus, UniProt P35439+Q00960); test: Agonist activity at rat GluN1/GluN2B NMDA receptor expressed in Xenopus oocytes measured after 4 days in presence of L-glutamte by two-electrode voltage-clamp recording assay; assay type: cell-based, Oocyte; procedure, shortened: as §2
Chain of Glutamate NMDA receptor; Grin1/Grin2b (Q00960 whole entry, other chains not shown): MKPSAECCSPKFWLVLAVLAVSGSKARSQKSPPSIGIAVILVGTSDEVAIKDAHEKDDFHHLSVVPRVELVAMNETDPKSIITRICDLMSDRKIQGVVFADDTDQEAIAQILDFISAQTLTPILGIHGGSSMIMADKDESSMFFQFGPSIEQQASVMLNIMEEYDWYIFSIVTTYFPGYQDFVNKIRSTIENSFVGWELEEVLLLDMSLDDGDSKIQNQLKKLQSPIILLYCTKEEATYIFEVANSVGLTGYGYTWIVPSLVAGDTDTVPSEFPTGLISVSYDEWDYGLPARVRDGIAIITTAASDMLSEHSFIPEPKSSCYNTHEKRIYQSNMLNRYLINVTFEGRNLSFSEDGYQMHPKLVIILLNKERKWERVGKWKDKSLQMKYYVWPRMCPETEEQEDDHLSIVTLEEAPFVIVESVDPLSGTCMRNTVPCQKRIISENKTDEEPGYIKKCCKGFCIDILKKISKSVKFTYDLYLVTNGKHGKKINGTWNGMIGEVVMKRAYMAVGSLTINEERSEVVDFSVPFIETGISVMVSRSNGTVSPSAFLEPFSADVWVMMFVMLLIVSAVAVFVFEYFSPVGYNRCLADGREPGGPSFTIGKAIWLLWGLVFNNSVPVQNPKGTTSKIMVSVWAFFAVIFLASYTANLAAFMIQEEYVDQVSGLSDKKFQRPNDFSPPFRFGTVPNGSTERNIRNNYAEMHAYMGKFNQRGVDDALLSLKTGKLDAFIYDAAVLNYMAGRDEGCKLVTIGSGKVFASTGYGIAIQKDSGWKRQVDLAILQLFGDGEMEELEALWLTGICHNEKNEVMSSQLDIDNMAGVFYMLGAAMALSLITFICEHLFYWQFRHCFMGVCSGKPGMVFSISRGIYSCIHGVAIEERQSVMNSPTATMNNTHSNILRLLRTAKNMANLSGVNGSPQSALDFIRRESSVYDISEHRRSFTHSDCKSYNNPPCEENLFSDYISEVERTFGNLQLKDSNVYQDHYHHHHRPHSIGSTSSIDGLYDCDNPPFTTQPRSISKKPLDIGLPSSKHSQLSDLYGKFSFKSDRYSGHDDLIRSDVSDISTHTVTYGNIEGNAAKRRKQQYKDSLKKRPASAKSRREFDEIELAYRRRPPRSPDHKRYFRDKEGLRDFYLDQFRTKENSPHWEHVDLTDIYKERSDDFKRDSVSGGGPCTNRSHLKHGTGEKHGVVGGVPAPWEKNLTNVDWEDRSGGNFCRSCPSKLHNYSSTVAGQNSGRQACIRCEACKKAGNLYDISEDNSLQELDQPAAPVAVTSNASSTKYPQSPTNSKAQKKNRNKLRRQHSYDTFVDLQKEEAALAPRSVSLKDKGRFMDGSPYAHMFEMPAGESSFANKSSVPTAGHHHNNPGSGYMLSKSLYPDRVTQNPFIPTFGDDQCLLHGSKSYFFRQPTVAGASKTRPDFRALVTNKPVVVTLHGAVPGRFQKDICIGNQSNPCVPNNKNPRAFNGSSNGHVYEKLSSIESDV

Oocyte [13] = test: Agonist activity at wild type GluN1/ GluN2A-V783F mutant NMDA receptor (unknown origin) expressed in Xenopus oocytes assessed as relative maximal efficacy measured at 10 uM after 4 days in presence of glycine by two-electrode voltage-clamp recording assay relative to glycine; assay type: cell-based; conditions: Homo sapiens, time 4.0 day; procedure, shortened: as §3

**Q.** Which EC50 [1] does the source give for CCc1ccccc1-c1ccc(C(=O)NC[C@@H](N)C(=O)O)o1 here?
**A.** The EC50 was 150 nM.

**Q.** And the EC50 [2]?
**A.** The EC50 was 93 nM.

**Q.** What about the EC50 [3] of the same compound?
**A.** The EC50 was 110 nM.

**Q.** And the EC50 [4]?
**A.** The EC50 was 63 nM.

**Q.** What about the inhibition (Oocyte [5]) of the same compound?
**A.** Its inhibition is “inactive”.

**Q.** And the Rmax [6]?
**A.** The Rmax was 45%.

**Q.** What about the Ki [7] of the same compound?
**A.** The Ki was 100 nM.

**Q.** And the EC50 [8]?
**A.** Its EC50 is 410 nM.

**Q.** And the inhibition (Oocyte [9])?
**A.** The inhibition was 47%.

**Q.** What about the Rmax (Oocyte [10]) of the same compound?
**A.** Its Rmax is 30%.

**Q.** What about the inhibition (Oocyte [11]) of the same compound?
**A.** Its inhibition is “inactive”.

**Q.** What about the IC50 [12] of the same compound?
**A.** The IC50 was 10000 nM.

**Q.** What about the Rmax (Oocyte [13]) of the same compound?
**A.** The Rmax was 9%.
